Laboratory results reported in ChEMBL document CHEMBL1828582, “Synthesis and Na+/H+ exchanger inhibitory activity of benzoylguanidine derivatives” (Eur J Med Chem, 2011).

How the values were obtained:
[1] = Antiischemic activity against Na2S2O4-induced hypoxia/reoxygenation cell injury in neonatal rat primary cardiac myocytes assessed as increase in cell survival rate at 10^-6 mol/L by MTT assay; format: functional, Cardiac muscle cell
Procedure, shortened: (§1)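 Neonatal rat primary cardiomyocytes, six wells per group. Hypoxia induced with 50 mmol/L Na2S2O4 in serum-free DMEM for 2 h, then reoxygenated 4 h in DMEM with 10% serum. Drug added in serum-free DMEM 1 h before reoxygenation, final 10^-6, 10^-5, 10^-4 mol/L. MTT (5 mg/mL) for 4 h, formazan dissolved in DMSO, A490. Survival = treated OD/normal control OD.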

[2] = Antiischemic activity against Na2S2O4-induced hypoxia/reoxygenation cell injury in neonatal rat primary cardiac myocytes assessed as cell viability at 10^-5 mol/L by MTT assay; format: functional; settings: Cardiac muscle cell; procedure, shortened: as §1
[3] = Antiischemic activity against Na2S2O4-induced hypoxia/reoxygenation cell injury in neonatal rat primary cardiac myocytes assessed as cell viability at 10^-6 mol/L by MTT assay; format: functional; settings: Cardiac muscle cell; procedure, shortened: as §1
[4] = Antiischemic activity against Na2S2O4-induced hypoxia/reoxygenation cell injury in neonatal rat primary cardiac myocytes assessed as increase in cell survival rate at 10^-4 mol/L by MTT assay; format: functional, Cardiac muscle cell; procedure, shortened: as §1
[5] = Antiischemic activity against Na2S2O4-induced hypoxia/reoxygenation cell injury in neonatal rat primary cardiac myocytes assessed as increase in cell survival rate at 10^-5 mol/L by MTT assay; format: functional, Cardiac muscle cell; procedure, shortened: as §1
[6] = Antiischemic activity against Na2S2O4-induced hypoxia/reoxygenation cell injury in neonatal rat primary cardiac myocytes assessed as cell viability at 10^-4 mol/L by MTT assay; format: functional; settings: Cardiac muscle cell; procedure, shortened: as §1

SMILES	Activity [1]	MTT OD at 10 µM [2]	MTT OD at 1 µM [3]	Activity [4]	Activity [5]	MTT OD at 100 µM [6]
COc1ccc(CN2CCN(Cc3ccc(C(=O)N=C(N)N)cc3[N+](=O)[O-])CC2)c(OC)c1OC	50.41%	0.44 absorbance	0.37 absorbance	69.24%	59.78%	0.532 absorbance
COc1ccc(CN2CCN(CCOc3ccc(C(=O)NC(=N)N)cc3NC(=O)c3ccccc3[N+](=O)[O-])CC2)c(OC)c1OC	48.05%	0.379 absorbance	0.353 absorbance	56.48%	51.45%	0.434 absorbance
COc1ccc(CN2CCN(CCOc3ccc(C(=O)NC(=N)N)cc3NC(=O)c3ccc(Cl)cc3Cl)CC2)c(OC)c1OC	49.27%	0.409 absorbance	0.362 absorbance	58.33%	55.52%	0.488 absorbance
COc1ccc(CN2CCN(CCOc3ccc(C(=O)NC(=N)N)cc3NC(=O)c3sccc3C)CC2)c(OC)c1OC	53.22%	0.454 absorbance	0.391 absorbance	72.41%	61.63%	0.556 absorbance
